Laboratory results as given in ChEMBL document CHEMBL1770139, “Synthesis of 'clickable' acylhomoserine lactone quorum sensing probes: unanticipated effects on mammalian cell activation” (Bioorg Med Chem Lett, 2011).
Calls of active or inactive are those of the source. The rule behind the calls is not given here.

Experiments:
[1] = tested on: Pseudomonas aeruginosa; assay: Induction of quorum sensing activity in lasI/rhlI-deleted Pseudomonas aeruginosa PAO-JP2 expressing plasmid pKD201 containing a LasI reporter coupled to the luxCDABE assessed as relative luminescence units normalized with respect to cell viability at 1 uM after 4 hrs by autoinducer activity assay
Method in brief: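 Autoinducer assay in P. aeruginosa luminescence reporter strain PAO-JP2, a PAO1 lasI/rhlI double mutant carrying luxABCDE.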

[2] = target: MAP kinase p38 (Mus musculus) (UniProt P47811+O08911+Q9WUI1+Q9Z1B7); assay: Induction of phosphorylation of p38 in mouse BMDM cells at 50 uM after 90 mins by Western blot analysis; type: cell-based
Method in brief: (§1)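 Primary bone marrow-derived macrophages exposed to alkynyl AHL analogue at 50 μM for 90 minutes. Cell extracts were probed by Western blot for p38 phosphorylation, eIF2α phosphorylation and PARP cleavage.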

[3] = target: Eukaryotic translation initiation factor 2 subunit 1 (Mus musculus) (UniProt Q6ZWX6); assay: Induction of phosphorylation of eIF2alpha in mouse BMDM cells at 50 uM after 90 mins by Western blot analysis; type: cell-based; method in brief: as §1
[4] = tested on: BMDM; assay: Induction of PARP cleavage in mouse BMDM cells at 50 uM after 90 mins by Western blot analysis; type: cell-based; method in brief: as §1

Eukaryotic translation initiation factor 2 subunit 1 (Mus musculus), sequence (Q6ZWX6 whole entry): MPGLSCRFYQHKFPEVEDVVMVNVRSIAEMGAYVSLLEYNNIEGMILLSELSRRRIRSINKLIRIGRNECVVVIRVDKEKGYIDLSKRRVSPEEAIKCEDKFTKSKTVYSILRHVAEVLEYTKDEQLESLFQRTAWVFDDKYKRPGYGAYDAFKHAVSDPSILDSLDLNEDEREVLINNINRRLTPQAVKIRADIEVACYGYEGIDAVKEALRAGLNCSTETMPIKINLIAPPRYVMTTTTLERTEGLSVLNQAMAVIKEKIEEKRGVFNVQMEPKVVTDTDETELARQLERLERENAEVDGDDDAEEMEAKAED

In the case of `[N-]=[N+]=NCCCCCCCCCC(=O)CC(=O)N[C@H]1CCOC1=O`, the Activity [1] is reported as “inactive”, the Activity [2] is reported as “Active” and the Activity [3] is reported as “Active”. For the same molecule, the Activity [4] was “Active”.
For `[N-]=[N+]=NCCCCCCCCCC(=O)CC(=O)N[C@@H]1CCOC1=O`, the Activity [1] was “inactive”, the Activity [2] was “inactive” and the Activity [3] was “inactive”. For the same molecule, the Activity [4] was “inactive”.
In the case of `C#CCCCCCCCCC(=O)CC(=O)N[C@H]1CCOC1=O`, the Activity [1] is reported as “Active”, the Activity [2] is reported as “Active” and the Activity [3] is reported as “Active”. For the same molecule, the Activity [4] was “Active”.
In the case of `CCCCCCCCCC(=O)CC(=O)N[C@H]1CCOC1=O`, the Activity [1] is reported as “Active”, the Activity [2] is reported as “Active” and the Activity [3] is reported as “Active”. The Activity [4] was “Active”.
For `C#CCCCCC(=O)CC(=O)N[C@H]1CCOC1=O`, the Activity [1] was “inactive”, the Activity [2] was “inactive” and the Activity [3] was “inactive”. The Activity [4] was “inactive”.
